Experimental data taken from ChEMBL document CHEMBL1140975, “Synthesis and antimalarial activity of carbamate and amide derivatives of 4-anilinoquinoline” (Eur J Med Chem, 2008).
Activity calls are given as the source filed them. No cut-off for these calls is given here.

Legend:
[1] = Selectivity index, ratio of IC50 for human MRC5 cells to IC50 for chloroquine-resistant Plasmodium falciparum FcB1R/Colombia; assay type: toxicity, cell-based; conditions: read-out: Ratio CC50/IC50
Procedure, shortened: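 SI is CC50 on MRC-5 over IC50 against FcB1R. MRC-5 cells were seeded at 5000 per well and treated after 24 h with two-fold dilutions in RPMI + 5% FCS (DMSO <0.5%). Incubation was 7 days at 37 °C, 5% CO2. Read-out was MTT, as % reduction of absorbance at 540 nm versus untreated cultures. CC50 is the concentration giving 50% cytotoxicity.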

[2] = Cytotoxicity against human MRC5 cells after 7 days by MTT assay; assay type: cell-based
Procedure, shortened: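 MRC-5 human embryonic lung cells were seeded at 5000 per well and washed after 24 h. Two-fold drug dilutions were added in RPMI + 5% FCS, with final DMSO below 0.5%. Plates were held at 37 °C in 5% CO₂ for 7 days. MTT absorbance at 540 nm was compared with untreated controls. CC₅₀ is the concentration causing 50% cytotoxicity.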

Plasmodium falciparum [3] = assay: Antimalarial activity after 24 hrs against chloroquine-resistant Plasmodium falciparum FcB1R/Colombia by [3H]hypoxanthine uptake; assay type: functional, organism-based
Procedure, shortened: (§1)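 Asynchronous P. falciparum cultures on human erythrocytes (1% parasitaemia, 1% final haematocrit) exposed to serial dilutions of drug for 24 h at 37 °C, then [3H]hypoxanthine added for another 24 h. Cells freeze-thawed, harvested onto glass-fibre filters and scintillation counted. Incorporation compared with drug-free control on the same plate. IC50 taken from concentration-response curve, mean ± SD of independent experiments. DMSO ≤0.1%.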

Plasmodium berghei [4] = assay: Antimalarial activity as reduced parasitaemia in Plasmodium berghei ANKA 65 infected Swiss CD1 mice (Mus musculus) at 40 mg/kg/day peroral dose then intraperitoneal for 4 days; assay type: functional; design: scale not given: the % may be the effect or the level left; conditions: route oral
Procedure, shortened: (§2)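 Female Swiss CD-1 mice (4 weeks old, 20–25 g), three per group, infected intraperitoneally with about 10⁷ P. berghei ANKA 65-parasitized erythrocytes from an infected donor. The first dose was given orally in 100% DMSO at infection, then intraperitoneally on the following 4 days. Infected DMSO-dosed mice served as controls. Read-outs were parasitaemia reduction at day 4 and excess MST, the % prolongation of mean survival time versus controls.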

Mus musculus = organism: Mus musculus; assay: Toxicity in Plasmodium berghei ANKA 65 infected Swiss CD1 mice (Mus musculus); assay type: organism-based; conditions: in vivo
Plasmodium berghei [5] = assay: Antimalarial activity as increased MST in Plasmodium berghei ANKA 65 infected Swiss CD1 mice (Mus musculus) at 40 mg/kg peroral dose day 1 followed by intraperitoneal dose for 4 days; assay type: functional
Procedure, shortened: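 Female Swiss CD-1 mice, four weeks old, 20-25 g, three per group. Infected ip with about 10^7 P. berghei ANKA 65 parasitized erythrocytes from a donor mouse. Dosed orally at 40 mg/kg in 100% DMSO at infection, then ip for the following 4 days. Controls were infected DMSO-dosed mice. Excess MST is the percent prolongation of mean survival time over controls.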

Plasmodium falciparum [6] = assay: Antimalarial activity against chloroquine-sensitive Plasmodium falciparum THAI/Thailand as [3H]hypoxanthine uptake after 24 hrs by semi-automated micro dilution; assay type: functional, organism-based; procedure, shortened: as §1
Plasmodium falciparum [7] = assay: Antimalarial activity after 24 hrs against chloroquine-resistant Plasmodium falciparum K1/Thailand by [3H]hypoxanthine uptake; assay type: functional, organism-based; procedure, shortened: as §1
Plasmodium berghei [8] = assay: Antimalarial activity as increased mean survival time in Plasmodium berghei ANKA 65 infected Swiss CD1 mice (Mus musculus) at 10 mg/kg peroral dose day 1 with intraperitoneal dose over 4 days; assay type: functional, organism-based; design: dose 10 mg/kg; procedure, shortened: as §2
Plasmodium berghei [9] = assay: Antimalarial activity as reduced parasitaemia in Plasmodium berghei ANKA 65 infected Swiss CD1 mice (Mus musculus) at 10 mg/kg/day peroral dose then intraperitoneal dose for 4 days; assay type: functional; design: scale not given: the % may be the effect or the level left; conditions: route oral; procedure, shortened: as §2

| SMILES | selectivity ratio [1] | CC50 at 168 h [2] [nM] | IC50 (Plasmodium falciparum [3]) [nM] | further results |
| --- | --- | --- | --- | --- |
| O=C(CN1CCCCC1)Nc1cc(COC(=O)CN2CCCCC2)cc(Nc2ccnc3cc(Cl)ccc23)c1 | 231 | – | – | – |
| O=C(CN1CCCCC1)Nc1cc(CNCCN2CCCC2)cc(Nc2ccnc3cc(Cl)ccc23)c1 | 182 | – | – | – |
| CCN(CC)CCCCC(=O)OCc1cc(NC(=O)CN2CCCCC2)cc(Nc2ccnc3cc(Cl)ccc23)c1 | 89 | – | – | – |
| O=C(CN1CCCCC1)Nc1cc(Nc2ccnc3cc(Cl)ccc23)cc(C(=O)N2CCOCC2)c1 | > 298 | > 32000 | 108 | – |
| O=C(CN1CCCCC1)Nc1cc(CO)cc(Nc2ccnc3cc(Cl)ccc23)c1 | 281 | 12500 | – | Activity (Plasmodium berghei [4]): 100%; Activity (Mus musculus): Non-toxic; Activity (Plasmodium berghei [5]; route oral): 110% |
| O=C(CN1CCCCC1)Nc1cc(COC(=O)NCCN2CCOCC2)cc(Nc2ccnc3cc(Cl)ccc23)c1 | > 259 | > 12500 | 48.3 | IC50 (Plasmodium falciparum [6]): 38.6 nM; IC50 (Plasmodium falciparum [7]): 19.4 nM |
| CCN(CC)CCCC(C)Nc1ccnc2cc(Cl)ccc12 (stereo unspecified) [CHLOROQUINE] | – | 50000 | – | Activity (Mus musculus): Non-toxic; Activity (Plasmodium berghei [8]): Active; Activity (Plasmodium berghei [9]): 100% |
| CN(C)CCNC(=O)OCc1cc(NC(=O)CN2CCCCC2)cc(Nc2ccnc3cc(Cl)ccc23)c1 | 304 | 3100 | 10.2 | – |
| CCN(CC)CCCNC(=O)OCc1cc(NC(=O)CN2CCCCC2)cc(Nc2ccnc3cc(Cl)ccc23)c1 | 434 | 6300 | 14.5 | – |
| O=C(CN1CCCCC1)Nc1cc(COC(=O)NCCN2CCCCC2)cc(Nc2ccnc3cc(Cl)ccc23)c1 | 1120 | 12500 | 11.2 | IC50 (Plasmodium falciparum [6]): 19.4 nM; Activity (Plasmodium berghei [4]): 100%; Activity (Mus musculus): Non-toxic; Activity (Plasmodium berghei [5]; route oral): 50%; IC50 (Plasmodium falciparum [7]): 9.7 nM |
| O=C(CN1CCCCC1)Nc1cc(Nc2ccnc3cc(Cl)ccc23)cc(C(=O)NCCN2CCOCC2)c1 | > 546 | > 32000 | 58.6 | – |
| O=C(CN1CCCCC1)Nc1cc(CNCCN2CCCCC2)cc(Nc2ccnc3cc(Cl)ccc23)c1 | 648 | – | 6.6 | – |
| O=C(CN1CCCCC1)Nc1cc(COC(=O)NCc2ccccc2)cc(Nc2ccnc3cc(Cl)ccc23)c1 | > 347 | > 12500 | 36 | – |
| O=C(CN1CCCCC1)Nc1cc(COC(=O)CCCCN2CCOCC2)cc(Nc2ccnc3cc(Cl)ccc23)c1 | 887 | – | – | Activity (Plasmodium berghei [4]): 99.8%; Activity (Mus musculus): Non-toxic; Activity (Plasmodium berghei [5]; route oral): 73% |
| O=C(CN1CCCCC1)Nc1cc(Nc2ccnc3cc(Cl)ccc23)cc(C(=O)N2CCCCC2)c1 | > 112 | > 32000 | 286 | – |
| CN(C)CCCNCc1cc(NC(=O)CN2CCCCC2)cc(Nc2ccnc3cc(Cl)ccc23)c1 | 174 | – | – | – |

| SMILES | selectivity ratio [1] | CC50 at 168 h [2] [nM] | IC50 (Plasmodium falciparum [3]) [nM] | further results |
| --- | --- | --- | --- | --- |
| O=C(CN1CCCCC1)Nc1cc(COC(=O)CCN2CCCCC2)cc(Nc2ccnc3cc(Cl)ccc23)c1 | 158 | – | – | – |
| O=C(CN1CCCCC1)Nc1cc(Nc2ccnc3cc(Cl)ccc23)cc(C(=O)N2CCN(c3ccccc3)CC2)c1 | 106 | 16000 | 151 | – |
| CN(C)CCN(C)C(=O)c1cc(NC(=O)CN2CCCCC2)cc(Nc2ccnc3cc(Cl)ccc23)c1 | 851 | 16000 | 18.8 | – |
| O=C(CN1CCCCC1)Nc1cc(Nc2ccnc3cc(Cl)ccc23)cc(C(=O)O)c1 | – | > 32000 | > 1000 | – |
| O=C(CN1CCCCC1)Nc1cc(Nc2ccnc3cc(Cl)ccc23)cc(C(=O)N2CCN(Cc3ccccc3)CC2)c1 | 296 | 15000 | 50.6 | – |
| CCN(CC)Cc1cc(Nc2ccnc3cc(Cl)ccc23)ccc1O.Cl | 2500 | 12000 | 4.8 | IC50 (Plasmodium falciparum [6]): 4.6 nM; Activity (Mus musculus): Non-toxic; Activity (Plasmodium berghei [8]): Active; Activity (Plasmodium berghei [9]): 100%; IC50 (Plasmodium falciparum [7]): 9.4 nM |
| CN1CCN(CCCNC(=O)OCc2cc(NC(=O)CN3CCCCC3)cc(Nc3ccnc4cc(Cl)ccc34)c2)CC1 | – | 6300 | – | – |
| CN(C)CCCNC(=O)c1cc(NC(=O)CN2CCCCC2)cc(Nc2ccnc3cc(Cl)ccc23)c1 | > 177 | > 32000 | 181 | – |
| O=C(CN1CCCCC1)Nc1cc(CNCCN2CCOCC2)cc(Nc2ccnc3cc(Cl)ccc23)c1 | 406 | – | 7.9 | Activity (Plasmodium berghei [4]): 100%; Activity (Mus musculus): Non-toxic; Activity (Plasmodium berghei [5]): Active |
| O=C(CN1CCCCC1)Nc1cc(Nc2ccnc3cc(Cl)ccc23)cc(C(=O)NCCN2CCCC2)c1 | 1024 | 17000 | 16.6 | – |
| CN(C)CCNC(=O)c1cc(NC(=O)CN2CCCCC2)cc(Nc2ccnc3cc(Cl)ccc23)c1 | 478 | 15000 | 31.4 | – |
| CN(C)CCNCc1cc(NC(=O)CN2CCCCC2)cc(Nc2ccnc3cc(Cl)ccc23)c1 | 1150 | – | – | – |
| O=C(CN1CCCCC1)Nc1cc(COC(=O)CCCCN2CCCCC2)cc(Nc2ccnc3cc(Cl)ccc23)c1 | 806 | – | – | – |
| O=C(CN1CCCCC1)Nc1cc(COC(=O)CCCCCN2CCCCC2)cc(Nc2ccnc3cc(Cl)ccc23)c1 | 456 | – | – | – |
| CN1CCN(C(=O)c2cc(NC(=O)CN3CCCCC3)cc(Nc3ccnc4cc(Cl)ccc34)c2)CC1 | 833 | 16000 | 19.2 | IC50 (Plasmodium falciparum [6]): 38.4 nM; Activity (Plasmodium berghei [4]): 99.96%; Activity (Mus musculus): Non-toxic; Activity (Plasmodium berghei [5]; route oral): 150%; IC50 (Plasmodium falciparum [7]): 51.2 nM |
